From PMC7941214 (Journal of medicinal chemistry, 2019) come the findings set out here.

The structures appear in SMILES notation. Several values for one entry are separate records, joined by “and”; a condition that tells them apart may be missing. Equal values may be shown once.

A short description of one data set: Log P determination. The settings on record: n-octanol/water, Au by FAAS.
The subject of the next data set is E. cloacae NCTC 13405. As to the kind of experiment: Broth microdilution MIC/MBC, E. cloacae. The format is cell-based, Enterobacter cloacae. Particulars: for MIC E. cloacae NCTC 13405: value before the parentheses, two values = two repeats; for MBC E. cloacae NCTC 13405: value in parentheses. In outline:
(§1)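 CLSI broth microdilution in cation-adjusted Mueller–Hinton broth. Log-phase cultures were diluted to 7.5 × 10^5 CFU/mL, then mixed 1:1 with 2-fold serial dilutions of gold complexes from DMSO or water stocks, in triplicate, and held 37 °C, 18 h, static. MIC: lowest concentration giving >90% inhibition by OD600 against medium-only and bacteria-only wells. […] E. coli ATCC 25922 quality control was checked each run with ciprofloxacin and […].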
Background: Broth dilution looks for growth in wells or tubes with falling amounts of substance.

The subject of the next data set is A. baumannii NCTC 13420. Briefly: Broth microdilution MIC/MBC, A. baumannii. Type of data set: cell-based, Acinetobacter baumannii. Particulars: for MIC A. baumannii NCTC 13420: value before the parentheses, two values = two repeats; for MBC A. baumannii NCTC 13420: value in parentheses.
For another data set, the system named is E. coli ATCC 25922. Briefly: Broth microdilution MIC/MBC, E. coli. Type of data set: cell-based, Escherichia coli. The settings on record: for MIC E. coli ATCC 25922: value before the parentheses, two values = two repeats; for MBC E. coli ATCC 25922: value in parentheses. The essentials:
as §1

Another data set has as its system S. aureus JE2 (USA300). As to the kind of experiment: Broth microdilution MIC/MBC, S. aureus. The settings on record: for MBC S. aureus JE2 (USA300): value in parentheses; for MIC S. aureus JE2 (USA300): value before the parentheses, two values = two repeats. Type of data set: cell-based, Staphylococcus aureus. In outline: as §1
Data set [1] concerns K. pneumoniae ATCC 700603. As to the kind of experiment: Broth microdilution MIC/MBC, K. pneumoniae. Type of data set: cell-based, Klebsiella pneumoniae. Particulars: for MIC K. pneumoniae ATCC 700603: value before the parentheses, two values = two repeats; for MBC K. pneumoniae ATCC 700603: value in parentheses. The essentials: as §1
The subject of the next data set is P. aeruginosa NCTC 13437. Briefly: Broth microdilution MIC/MBC, P. aeruginosa. Type of data set: cell-based, Pseudomonas aeruginosa. Particulars: for MIC P. aeruginosa NCTC 13437: value before the parentheses, two values = two repeats; for MBC P. aeruginosa NCTC 13437: value in parentheses. In outline: as §1
The subject of the next data set is E. faecium ATCC 700221. Briefly: Broth microdilution MIC/MBC, E. faecium. The format is cell-based, Enterococcus faecium. Particulars: for MBC E. faecium ATCC 700221: value in parentheses; for MIC E. faecium ATCC 700221: value before the parentheses, two values = two repeats. In outline:
as §1

What is called log P is the decadic logarithm of the partition coefficient of the neutral form, usually between octanol and water. Lower therefore signals lower lipophilicity. In the case of `CC[PH](CC)(CC)[Au][S]C1OC(CO)C(OC2OC(CO)C(O)C(O)C2O)C(O)C1O` (stereo not shown) [Compound 14], in the data set “Log P determination”, the lipophilicity (log P) is reported as −1.69. For the same compound, in the data set with E. cloacae NCTC 13405, the MIC E. cloacae NCTC 13405 came to 190 µM and the MBC E. cloacae NCTC 13405 is 190 µM. In the data set with A. baumannii NCTC 13420, the MIC A. baumannii NCTC 13420 came to 24 µM and the MBC A. baumannii NCTC 13420 was found to be 24 µM. In the data set with E. coli ATCC 25922, the MIC E. coli ATCC 25922 was found to be 12 µM and the MBC E. coli ATCC 25922 is 12 µM. Further, the “MBC S. aureus JE2 (USA300)” value in the data set with S. aureus JE2 (USA300) is 0.09 µM. In data set [1], the “MIC K. pneumoniae ATCC 700603” value was greater than 381 µM. Moreover, in the data set on P. aeruginosa NCTC 13437, the MIC P. aeruginosa NCTC 13437 is 381 µM and the MBC P. aeruginosa NCTC 13437 is 381 µM. For the same compound, the “MBC E. faecium ATCC 700221” value in the data set with E. faecium ATCC 700221 came to 0.4 µM.
On to `CC(=O)OCC1O[C@@H]([S][Au-][P+](c2ccccc2)(c2ccccc2)c2ccccc2)C(OC(C)=O)[C@@H](OC(C)=O)[C@@H]1OC(C)=O` (stereo partly drawn) [Compound 33, (2,3,4,6-Tetra-O-acetyl-1-thio-β-D-glucopyranosato)-(triphenylphosphine) Gold(I)], for which the “log P” value in “Log P determination” was greater than 3.87. Also, the “MIC E. cloacae NCTC 13405” value with E. cloacae NCTC 13405 was greater than 311 µM. Moreover, the “MIC A. baumannii NCTC 13420” value with A. baumannii NCTC 13420 was greater than 311 µM. The “MIC E. coli ATCC 25922” value in the data set on E. coli ATCC 25922 was greater than 311 µM. For the same compound, in the data set on S. aureus JE2 (USA300), the “MIC S. aureus JE2 (USA300)” value is 1 µM and 2 µM; the “MBC S. aureus JE2 (USA300)” value turned out to be 2 µM. Moreover, the “MIC K. pneumoniae ATCC 700603” value in data set [1] was greater than 311 µM. Besides, the “MIC P. aeruginosa NCTC 13437” value in the data set with P. aeruginosa NCTC 13437 was greater than 311 µM. In the data set with E. faecium ATCC 700221, the MIC E. faecium ATCC 700221 is 5 µM and the MBC E. faecium ATCC 700221 turned out to be 5 µM.
In the case of `[Cl][Au].c1ccc(P(c2ccccc2)c2ccccc2)cc1` [Compound 27, (Triphenylphosphine)gold Chloride], the “log P” value in “Log P determination” is listed as greater than 3.94. Besides, the “MIC E. cloacae NCTC 13405” value in the data set on E. cloacae NCTC 13405 is greater than 518 µM. The “MBC A. baumannii NCTC 13420” value with A. baumannii NCTC 13420 is 518 µM. Further, the “MIC E. coli ATCC 25922” value in the data set on E. coli ATCC 25922 was greater than 518 µM. In the data set on S. aureus JE2 (USA300), the “MIC S. aureus JE2 (USA300)” value is 1 µM and 2 µM; the “MBC S. aureus JE2 (USA300)” value was found to be 4 µM. Besides, the “MIC K. pneumoniae ATCC 700603” value in data set [1] was greater than 518 µM. For the same compound, the “MIC P. aeruginosa NCTC 13437” value in the data set with P. aeruginosa NCTC 13437 was greater than 518 µM. In addition, in the data set with E. faecium ATCC 700221, the MIC E. faecium ATCC 700221 was 4 µM and the MBC E. faecium ATCC 700221 turned out to be 4 µM.
With `CC[PH](CC)(CC)[Au][S]C1OC(CO)C(O)C(O)C1O` [Compound 11, (1-Thio-D-mannopyranosato)(triethylphosphine) Gold(I)], in “Log P determination”, the “log P” value is reported as −0.59. In the data set with E. cloacae NCTC 13405, the “MIC E. cloacae NCTC 13405” value worked out at 125 µM and the “MBC E. cloacae NCTC 13405” value came out at 251 µM. In addition, in the data set with A. baumannii NCTC 13420, the “MIC A. baumannii NCTC 13420” value was 31 µM and the “MBC A. baumannii NCTC 13420” value amounted to 63 µM. Moreover, in the data set with E. coli ATCC 25922, the MIC E. coli ATCC 25922 was 16 µM and the MBC E. coli ATCC 25922 worked out at 16 µM. Besides, the “MBC S. aureus JE2 (USA300)” value in the data set on S. aureus JE2 (USA300) was found to be 0.1 µM. For the same compound, in data set [1], the MIC K. pneumoniae ATCC 700603 amounted to 502 µM and the MBC K. pneumoniae ATCC 700603 turned out to be 502 µM. In the data set on P. aeruginosa NCTC 13437, the MIC P. aeruginosa NCTC 13437 was found to be 502 µM and the MBC P. aeruginosa NCTC 13437 was found to be 502 µM. Besides, in the data set on E. faecium ATCC 700221, the “MIC E. faecium ATCC 700221” value was 0.1 µM and 0.06 µM; the “MBC E. faecium ATCC 700221” value amounted to 0.5 µM.
Take `CC(=O)NC1C([S][Au][PH](C)(C)C)OC(CO)C(O)C1O` [Compound 39, (2-Acetamido-2-deoxy-1-thio-β-D-glucopyranosato)-(trimethylphosphine) Gold(I)]: in “Log P determination”, the log partition coefficient (log P) is −2.03. In the data set on E. cloacae NCTC 13405, the “MIC E. cloacae NCTC 13405” value is 8 µM and 16 µM; the “MBC E. cloacae NCTC 13405” value is 16 µM. Further, in the data set with A. baumannii NCTC 13420, the “MIC A. baumannii NCTC 13420” value is 16 µM and 8 µM; the “MBC A. baumannii NCTC 13420” value stood at 16 µM. In addition, the “MBC E. coli ATCC 25922” value with E. coli ATCC 25922 was determined as 31 µM. Moreover, in the data set on S. aureus JE2 (USA300), the MIC S. aureus JE2 (USA300) was found to be 0.5 µM and the MBC S. aureus JE2 (USA300) is 0.5 µM. In addition, in data set [1], the “MIC K. pneumoniae ATCC 700603” value is 31 µM and the “MBC K. pneumoniae ATCC 700603” value worked out at 126 µM. In the data set with P. aeruginosa NCTC 13437, the “MIC P. aeruginosa NCTC 13437” value was greater than 503 µM. Moreover, the “MBC E. faecium ATCC 700221” value in the data set with E. faecium ATCC 700221 was found to be 0.5 µM.
